Key:
[1] = system: Leishmania donovani; test: Antiparasitic activity against Leishmania donovani MHOM/SD/1962/1S-Cl2d axenic amastigotes at 50 uM by alamar blue assay; assay type: functional
[2] = system: Leishmania amazonensis; test: Antiparasitic activity against Leishmania amazonensis assessed as survival index at 136 uM; assay type: functional
[3] = system: Leishmania amazonensis; test: Antiparasitic activity against Leishmania amazonensis assessed as survival index at 68 uM; assay type: functional
[4] = Toxicity against peritoneal macrophages assessed as survival induces at 136 uM; assay type: cell-based, Peritoneal macrophage cell; details: read-out: Survival
[5] = Toxicity against peritoneal macrophages assessed as survival induces at 68 uM; assay type: cell-based, Peritoneal macrophage cell; details: read-out: Survival
[6] = system: Leishmania donovani; test: Antiparasitic activity against Leishmania donovani MHOM/SD/1962/1S-Cl2d axenic amastigotes at 15 uM by alamar blue assay; assay type: functional
[7] = Cytotoxicity against human THP1 cells at 50 uM after 48 hrs by alamar blue assay; assay type: cell-based; details: THP-1 cells, read-out: INH
Method in brief: (§1)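 THP-1 cells in complete RPMI-1640, 10% FCS, added to compounds in medium with DMSO, triplicate, 48 h at 37 °C, 5% CO2; alamarBlue added, 3 h further incubation, fluorescence ex 544/em 590 nm; % growth inhibition.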

[8] = system: Leishmania donovani; test: Antiparasitic activity against Leishmania donovani MHOM/SD/1962/1S-Cl2d amastigotes in human THP1 cells at 25 uM after 48 hrs by microplate reader; assay type: functional; details: THP-1, 48 h
[9] = system: Leishmania donovani; test: Antiparasitic activity against Leishmania donovani MHOM/SD/1962/1S-Cl2d amastigotes in human THP1 cells at 12.5 uM after 48 hrs by microplate reader; assay type: functional; details: THP-1, 48 h
[10] = Cytotoxicity against human THP1 cells at 12.5 uM after 48 hrs by alamar blue assay; assay type: cell-based; details: THP-1 cells, read-out: INH; method in brief: as §1
[11] = Cytotoxicity against human THP1 cells at 25 uM after 48 hrs by alamar blue assay; assay type: cell-based; details: THP-1 cells, read-out: INH; method in brief: as §1
[12] = system: Leishmania donovani; test: Antiparasitic activity against Leishmania donovani MHOM/SD/1962/1S-Cl2d axenic amastigotes at 1 uM by alamar blue assay; assay type: functional
[13] = system: Leishmania donovani; test: Antileishmanial activity against Leishmania donovani promastigotes; assay type: functional, organism-based
[14] = system: Leishmania donovani; test: Antileishmanial activity against Leishmania donovani amastigotes; assay type: functional, organism-based
[15] = system: Leishmania donovani; test: Antileishmanial activity against Leishmania donovani infected golden hamster assessed as reduction of parasite burden at 10 mg/kg after 6 weeks; assay type: functional; design: scale not given: the % may be the effect or the level left
[16] = system: Leishmania donovani; test: Antiparasitic activity against Leishmania donovani MHOM/SD/1962/1S-Cl2d amastigotes in human THP1 cells at 50 uM after 48 hrs by microplate reader; assay type: functional; details: THP-1, 48 h

**Q.** For CC(C)[C@@]12CC[C@]3(COC(=O)c4ccccc4)CC[C@]4(C)C(=C31)[C@H](C[C@@H]1[C@@]3(C)CC[C@H](OC(=O)c5ccccc5)C(C)(C)[C@@H]3CC[C@]14C)n1c(=O)n(C)c(=O)n12, which inhibition at 50 µM [1] is on record?
**A.** 0%

**Q.** For CC(C)[C@@]12CC[C@]3(COC(=O)C4CCCCC4)CC[C@]4(C)C(=C31)[C@H](C[C@@H]1[C@@]3(C)CC[C@H](OC(=O)C5CCCCC5)C(C)(C)[C@@H]3CC[C@]14C)n1c(=O)n(C(C)(C)C)c(=O)n12, which inhibition at 50 µM [1] is on record?
**A.** 4.8%

**Q.** Which inhibition at 50 µM [1] does the source give for CC(=O)OC[C@]12CC[C@]3(C(C)C)C1=C1[C@H](C[C@@H]4[C@@]5(C)CC[C@H](OC(C)=O)C(C)(C)[C@@H]5CC[C@@]4(C)[C@]1(C)CC2)n1c(=O)n(-c2ccc(C(C)=O)cc2)c(=O)n13 here?
**A.** 45%

**Q.** With CC(=O)OC[C@]12CC[C@]3(C(C)C)C1=C1[C@H](C[C@@H]4[C@@]5(C)CC[C@H](OC(C)=O)C(C)(C)[C@@H]5CC[C@@]4(C)[C@]1(C)CC2)n1c(=O)n(-c2ccc4c(c2)CCC4)c(=O)n13 as the compound, how does the inhibition at 50 µM [1] read?
**A.** 23%

**Q.** For C=C(C)[C@@H]1CC[C@]2(C=O)CC[C@]3(C)[C@H](CC[C@@H]4[C@@]5(C)CC[C@H](O)C(C)(C)[C@@H]5CC[C@]43C)[C@@H]12 [BETULINALDEHYDE], which survival at 136 µM [2] is on record?
**A.** 12%

**Q.** What about the survival at 68 µM [3] of the same compound?
**A.** 42%

**Q.** What about the viability at 136 µM [4] of the same compound?
**A.** 70%

**Q.** And the viability at 68 µM [5]?
**A.** 80%

**Q.** Which inhibition at 50 µM [1] does the source give for CC(=O)OC[C@]12CC[C@]3(C(C)C)C1=C1[C@H](C[C@@H]4[C@@]5(C)CC[C@H](OC(C)=O)C(C)(C)[C@@H]5CC[C@@]4(C)[C@]1(C)CC2)n1c(=O)n(-c2cccc4ccccc24)c(=O)n13 here?
**A.** 58%

**Q.** With CCCCn1c(=O)n2n(c1=O)[C@]1(C(C)C)CC[C@]3(COC(C)=O)CC[C@]4(C)C(=C31)[C@@H]2C[C@@H]1[C@@]2(C)CC[C@H](OC(C)=O)C(C)(C)[C@@H]2CC[C@]14C as the compound, how does the inhibition at 50 µM [1] read?
**A.** 49%

**Q.** With CC(=O)OC[C@]12CC[C@]3(C(C)C)C1=C1[C@H](C[C@@H]4[C@@]5(C)CC[C@H](OC(C)=O)C(C)(C)[C@@H]5CC[C@@]4(C)[C@]1(C)CC2)n1c(=O)n(-c2ccccc2)c(=O)n13 as the compound, how does the inhibition at 50 µM [1] read?
**A.** 36%

**Q.** With CC(C)C(=O)OC[C@]12CC[C@]3(C(C)C)C1=C1[C@H](C[C@@H]4[C@@]5(C)CC[C@H](OC(=O)C(C)C)C(C)(C)[C@@H]5CC[C@@]4(C)[C@]1(C)CC2)n1c(=O)n(C)c(=O)n13 as the compound, how does the inhibition at 15 µM [6] read?
**A.** 19%

**Q.** Which cytotoxicity at 48 h, 50 µM [7] does the source give for CC(=O)OC[C@]12CC[C@]3(C(C)C)C1=C1[C@H](C[C@@H]4[C@@]5(C)CC[C@H](OC(C)=O)C(C)(C)[C@@H]5CC[C@@]4(C)[C@]1(C)CC2)n1c(=O)[nH]c(=O)n13 here?
**A.** 97%

**Q.** And the inhibition at 25 µM [8]?
**A.** 55%

**Q.** And the inhibition at 12.5 µM [9]?
**A.** 4.8%

**Q.** What about the inhibition at 50 µM [1] of the same compound?
**A.** 88%

**Q.** And the cytotoxicity at 48 h, 12.5 µM [10]?
**A.** 0%

**Q.** And the cytotoxicity at 48 h, 25 µM [11]?
**A.** 2.4%

**Q.** With C[C@@H]1[C@H](O)[C@@H](C)/C=C/C=C/C=C/C=C/C=C/C=C/C=C/[C@H](O[C@@H]2O[C@H](C)[C@@H](O)[C@H](N)[C@@H]2O)C[C@@H]2O[C@](O)(C[C@@H](O)C[C@@H](O)[C@H](O)CC[C@@H](O)C[C@@H](O)CC(=O)O[C@H]1C)C[C@H](O)[C@H]2C(=O)O [AMPHOTERICIN B] as the compound, how does the inhibition at 1 µM [12] read?
**A.** > 90%

**Q.** For CC(C)[C@@]12CC[C@]3(CO)CC[C@]4(C)C(=C31)[C@H](C[C@@H]1[C@@]3(C)CC[C@H](O)C(C)(C)[C@@H]3CC[C@]14C)n1c(=O)n(C)c(=O)n12, which inhibition at 50 µM [1] is on record?
**A.** 50%

**Q.** For CC(=O)OC[C@]12CC[C@]3(C(C)C)C1=C1[C@H](C[C@@H]4[C@@]5(C)CC[C@H](OC(C)=O)C(C)(C)[C@@H]5CC[C@@]4(C)[C@]1(C)CC2)n1c(=O)n(Cc2ccccc2)c(=O)n13, which inhibition at 50 µM [1] is on record?
**A.** 25%

**Q.** For CCn1c(=O)n2n(c1=O)[C@]1(C(C)C)CC[C@]3(COC(C)=O)CC[C@]4(C)C(=C31)[C@@H]2C[C@@H]1[C@@]2(C)CC[C@H](OC(C)=O)C(C)(C)[C@@H]2CC[C@]14C, which cytotoxicity at 48 h, 50 µM [7] is on record?
**A.** 48%

**Q.** And the inhibition at 25 µM [8]?
**A.** 53%

**Q.** What about the inhibition at 12.5 µM [9] of the same compound?
**A.** 0%

**Q.** What about the inhibition at 50 µM [1] of the same compound?
**A.** 88%

**Q.** What about the cytotoxicity at 48 h, 12.5 µM [10] of the same compound?
**A.** 8.5%

**Q.** And the cytotoxicity at 48 h, 25 µM [11]?
**A.** 13%

**Q.** With CC(=O)OC[C@]12CC[C@]3(C(C)C)C1=C1[C@H](C[C@@H]4[C@@]5(C)CC[C@H](OC(C)=O)C(C)(C)[C@@H]5CC[C@@]4(C)[C@]1(C)CC2)n1c(=O)n(-c2ccc(Cl)cc2)c(=O)n13 as the compound, how does the inhibition at 50 µM [1] read?
**A.** 30%

**Q.** For CC(=O)OC[C@]12CC[C@]3(C(C)C)C1=C1[C@H](C[C@@H]4[C@@]5(C)CC[C@H](OC(C)=O)C(C)(C)[C@@H]5CC[C@@]4(C)[C@]1(C)CC2)n1c(=O)n(-c2cccc([N+](=O)[O-])c2)c(=O)n13, which inhibition at 50 µM [1] is on record?
**A.** 30%

**Q.** Which results are given for CC(=O)OC[C@]12CC[C@]3(C(C)C)C1=C1[C@H](C[C@@H]4[C@@]5(C)CC[C@H](OC(C)=O)C(C)(C)[C@@H]5CC[C@@]4(C)[C@]1(C)CC2)n1c(=O)n(C)c(=O)n13?
**A.** cytotoxicity at 48 h, 50 µM [7]: 94%; inhibition at 12.5 µM [9]: 60%; inhibition at 50 µM [1]: 98%; cytotoxicity at 48 h, 12.5 µM [10]: 39%; cytotoxicity at 48 h, 25 µM [11]: 78%

**Q.** Which IC50 [13] does the source give for C=C(C)[C@@H]1CC[C@]2(C(=O)O)CC[C@]3(C)[C@H](CC[C@@H]4[C@@]5(C)CC[C@H](O)C(C)(C)[C@@H]5CC[C@]43C)[C@@H]12 [BETULINIC ACID] here?
**A.** 2.6 µM

**Q.** And the IC50 [14]?
**A.** 4.1 µM

**Q.** What about the Activity [15] of the same compound?
**A.** 92%

**Q.** With COc1cccc(-n2c(=O)n3n(c2=O)[C@]2(C(C)C)CC[C@]4(COC(C)=O)CC[C@]5(C)C(=C42)[C@@H]3C[C@@H]2[C@@]3(C)CC[C@H](OC(C)=O)C(C)(C)[C@@H]3CC[C@]25C)c1 as the compound, how does the inhibition at 50 µM [1] read?
**A.** 44%

**Q.** Which inhibition at 15 µM [6] does the source give for CCCC(=O)OC[C@]12CC[C@]3(C(C)C)C1=C1[C@H](C[C@@H]4[C@@]5(C)CC[C@H](OC(=O)CCC)C(C)(C)[C@@H]5CC[C@@]4(C)[C@]1(C)CC2)n1c(=O)n(C)c(=O)n13 here?
**A.** 26%

**Q.** Which inhibition at 50 µM [1] does the source give for CC(C)[C@@]12CC[C@]3(COC(=O)C4CCCCC4)CC[C@]4(C)C(=C31)[C@H](C[C@@H]1[C@@]3(C)CC[C@H](OC(=O)C5CCCCC5)C(C)(C)[C@@H]3CC[C@]14C)n1c(=O)n(C)c(=O)n12 here?
**A.** 5.5%

**Q.** Which inhibition at 50 µM [1] does the source give for CC(C)[C@@]12CC[C@]3(COC(=O)c4ccccc4)CC[C@]4(C)C(=C31)[C@H](C[C@@H]1[C@@]3(C)CC[C@H](OC(=O)c5ccccc5)C(C)(C)[C@@H]3CC[C@]14C)n1c(=O)n(-c3ccccc3)c(=O)n12 here?
**A.** 0%

**Q.** For CC(=O)OC[C@]12CC[C@]3(C(C)C)C1=C1[C@H](C[C@@H]4[C@@]5(C)CC[C@H](OC(C)=O)C(C)(C)[C@@H]5CC[C@@]4(C)[C@]1(C)CC2)n1c(=O)n(-c2ccc(F)cc2)c(=O)n13, which inhibition at 50 µM [1] is on record?
**A.** 48%

**Q.** For CCC(=O)OC[C@]12CC[C@]3(C(C)C)C1=C1[C@H](C[C@@H]4[C@@]5(C)CC[C@H](OC(=O)CC)C(C)(C)[C@@H]5CC[C@@]4(C)[C@]1(C)CC2)n1c(=O)n(C)c(=O)n13, which cytotoxicity at 48 h, 50 µM [7] is on record?
**A.** 16%

**Q.** And the inhibition at 50 µM [16]?
**A.** 83%

**Q.** What about the inhibition at 25 µM [8] of the same compound?
**A.** 55%

**Q.** And the inhibition at 12.5 µM [9]?
**A.** 18%

**Q.** What about the inhibition at 50 µM [1] of the same compound?
**A.** 93%

**Q.** And the cytotoxicity at 48 h, 12.5 µM [10]?
**A.** 5%

**Q.** And the cytotoxicity at 48 h, 25 µM [11]?
**A.** 15%

**Q.** With CC(C)[C@@]12CC[C@]3(CO)CC[C@]4(C)C(=C31)[C@H](C[C@@H]1[C@@]3(C)CC[C@H](O)C(C)(C)[C@@H]3CC[C@]14C)n1c(=O)n(-c3ccccc3)c(=O)n12 as the compound, how does the inhibition at 50 µM [1] read?
**A.** 48%
